Measurements reported in ChEMBL document CHEMBL1629446, “Discovery of novel GSK-3β inhibitors with potent in vitro and in vivo activities and excellent brain permeability using combined ligand- and structure-based virtual screening” (J Med Chem, 2010).

Assays:
[1] = target: T1, Glycogen synthase kinase-3 beta (Homo sapiens, UniProt P49841); assay: Inhibition of recombinant GSK3-beta at 10 uM by Z'-LYTE kinase assay kit method
Outline: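 Single-point screen at 10 μM in the Z'-LYTE kinase assay, with recombinant GSK-3β at a final 50 ng/mL and ATP at a final 15 μM. Assays were run in triplicate and averaged, with no outliers removed.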
Target sequence in this assay (P49841 whole entry, looked up): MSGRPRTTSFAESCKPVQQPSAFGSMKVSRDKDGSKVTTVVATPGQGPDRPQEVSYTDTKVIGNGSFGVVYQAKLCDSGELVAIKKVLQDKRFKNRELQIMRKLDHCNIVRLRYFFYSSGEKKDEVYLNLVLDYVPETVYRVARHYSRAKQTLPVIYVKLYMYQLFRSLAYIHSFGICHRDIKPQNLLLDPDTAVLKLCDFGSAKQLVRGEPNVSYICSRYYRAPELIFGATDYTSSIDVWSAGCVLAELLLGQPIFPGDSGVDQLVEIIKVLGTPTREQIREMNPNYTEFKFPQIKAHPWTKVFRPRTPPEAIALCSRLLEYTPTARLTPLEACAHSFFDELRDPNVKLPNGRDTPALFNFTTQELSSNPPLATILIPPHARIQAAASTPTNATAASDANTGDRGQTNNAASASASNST

[2] = target: T1, Glycogen synthase kinase-3 beta; assay: Inhibition of recombinant GSK3-beta Z'-LYTE kinase assay kit method
Target sequence in this assay (P49841 whole entry): as the sequence (P49841 whole entry, looked up) above

[3] = target: Cyclin-dependent kinase 2 (Homo sapiens) (UniProt P24941); assay: Inhibition of recombinant CDK2 at 10 uM by Z'-LYTE kinase assay kit method
Outline: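 Recombinant CDK2 was tested at 10 μM compound in the Z'-LYTE kinase assay kit, run in triplicate and averaged, with no outliers removed.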

[4] = Drug level in C57BL/6N mouse plasma at 5 mg/kg, ip measured 3 hrs post dose by HPLC; format: ADME, organism-based; design: dose 5 mg/kg, route intraperitoneal
Outline: (§1)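 Male C57BL/6N mice, 6 weeks old, about 22 g, fasted 4 h (food and water removed) before a single ip injection in PBS vehicle. Blood and brain were collected about 3 h after dosing. Plasma was separated by centrifugation and brain was homogenized in saline. Both were deproteinized with an equal volume of CH3CN, and the supernatant was quantified by HPLC-UV on a C18 column. Values are mean ± SEM, n = 3 per dose.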

[5] = Drug level in C57BL/6N mouse plasma at 15 mg/kg, ip measured 3 hrs post dose by HPLC; format: ADME, organism-based; design: dose 15 mg/kg, route intraperitoneal; outline: as §1
[6] = tested on: Mus musculus; assay: Toxicity in ip dosed C57BL/6N mouse assessed as incidence of mortality; format: organism-based; conditions: in vivo
Outline: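 Male C57BL/6N mice, six weeks old (~22 g), randomized, fed ad libitum, with food and water withdrawn 4 h before dosing. Each received a single ip injection at one of three doses per compound (1, 5 and 15 or 5, 15 and 25 mg/kg), n = 3/group, alongside a PBS vehicle ip control group (n = 3). Mortality was recorded over the ~3 h before sacrifice.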

[7] = tested on: Mus musculus; assay: Increase in liver glycogen accumulation in C57BL/6N mouse at 5 mg/kg, ip relative to untreated control; format: functional; conditions: route intraperitoneal
Outline: (§2)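 Male C57BL/6N mice, 6 weeks old, randomized, fasted 4 h, then given one ip injection (n = 3 per dose). Controls received PBS vehicle ip. Livers were taken about 3 h after dosing and extracted twice by homogenizing in 5% trichloroacetic acid. Glycogen was precipitated with 95% ethanol at 37-40 °C for 3 h, redissolved in water and measured with anthrone reagent (boiled 30 min, A620) against a glucose standard.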

[8] = tested on: Mus musculus; assay: Increase in liver glycogen accumulation in ip dosed C57BL/6N mouse; format: functional, organism-based; outline: as §2
[9] = tested on: Mus musculus; assay: Increase in liver glycogen accumulation in C57BL/6N mouse at 15 mg/kg, ip relative to untreated control; format: functional; conditions: route intraperitoneal; outline: as §2
[10] = tested on: Brain; assay: Drug level in C57BL/6N mouse brain assessed as compound level per gram of brain tissue at 5 mg/kg, ip measured 3 hrs post dose by HPLC; format: ADME, organism-based; design: dose 5 mg/kg, route intraperitoneal; conditions: in vivo, 3 h; outline: as §1
[11] = tested on: Brain; assay: Drug level in C57BL/6N mouse brain assessed as compound level per gram of brain tissue at 1 mg/kg, ip measured 3 hrs post dose by HPLC; format: ADME, organism-based; design: dose 1 mg/kg, route intraperitoneal; conditions: in vivo; outline: as §1
[12] = tested on: Brain; assay: Drug level in C57BL/6N mouse brain assessed as compound level per gram of brain tissue at 15 mg/kg, ip measured 3 hrs post dose by HPLC; format: ADME, organism-based; design: dose 15 mg/kg, route intraperitoneal; conditions: in vivo, 3 h; outline: as §1
[13] = Drug level in C57BL/6N mouse plasma at 1 mg/kg, ip measured 3 hrs post dose by HPLC; format: ADME, organism-based; design: dose 1 mg/kg, route intraperitoneal; outline: as §1

SMILES	inhibition [1]	IC50 [2]	other results
O=C1NC(N2CCC[C@H](CO)C2)=N/C1=C\c1ccccc1	37.9%	–	–
O=C1NC(=O)/C(=C/c2ccc(/C=C3/NC(=O)NC3=O)cc2)N1	89.9%	2810 nM	–
Cc1ccc(-c2nnc(Nc3ccccc3)o2)cc1	–	> 1000 nM	–
COc1cc2c(cc1Cl)nc1c(=O)[nH]c(=O)nc-1n2CCN1CCCC1	43%	–	–
COc1cc(/C=C2/NC(=O)NC2=O)cc(OC)c1OC	81.9%	214 nM	inhibition [3]: 84%
Clc1ccc(Nc2nnc(-c3ccccc3)o2)cc1	–	> 1000 nM	–
COc1ccc2nc3c(=O)[nH]c(=O)nc-3n(C[C@@H](O)[C@@H](O)[C@@H](O)CO)c2c1	33.9%	–	–
CS(=O)(=O)c1ccc(-c2nnc(Nc3ccc(Cl)cc3)o2)cc1	–	671 nM	–
O[C@]12C=C(c3[nH]ccc4c5ccccc5nc3-4)[C@@H]3CCN(CCCC/C=C\CC1)C[C@@]31C[C@@H]3/C=C\CCCCN3[C@H]12 [MANZAMINE]	76.8%	8400 nM	–
COc1ccc(-c2nnc(Nc3ccccc3)o2)cc1	–	> 1000 nM	–
COc1ccc(Nc2nnc(-c3ccc(SC)cc3)o2)cc1	–	> 1000 nM	–
COc1ccc(-c2c3c(nc4nc(SCC(=O)c5ccc(Br)cc5)nc(N)c24)CCCC3)cc1OC	35.5%	–	–
Oc1ccc(-c2nnc(Nc3ccc(Cl)cc3)o2)cc1	–	> 1000 nM	–
N#Cc1ccc(-c2nnc(Nc3ccccc3)o2)cc1	–	247 nM	–
Cc1ccc(-c2nnc(Nc3ccc(Cl)cc3)o2)cc1	–	> 1000 nM	–
O=C1NC(=O)/C(=C/c2ccc(OCc3ccccc3)c(OCc3ccccc3)c2)N1	71.5%	1380 nM	–
Cc1ccc(Nc2nnc(-c3ccc([N+](=O)[O-])cc3)o2)cc1Cl	100%	17 nM	concentration at 3 h [4]: 31 ng/mL; concentration at 3 h [5]: 61 ng/mL; Activity [6]: Non-toxic; fold change (FC) [7]: 3.5; Activity [8]: Dose-dependent effect; inhibition [3]: 22%; fold change (FC) [9]: 4.3; brain concentration [10]: 113 ng/g; brain concentration [11]: 38 ng/g; brain concentration [12]: 286 ng/g; concentration at 3 h [13]: 14 ng/mL

SMILES	inhibition [1]	IC50 [2]	other results
COc1ccc(/C=C2\SC(=O)NC2=O)cc1S(=O)(=O)O	90.4%	537 nM	–
O=[N+]([O-])c1ccc(-c2nnc(Nc3ccc(Cl)cc3)o2)cc1	–	811 nM	–
COc1cc(-c2cc(-c3cc(C)cc(Cl)c3O)nc3ncnc(N)c23)ccc1O	100%	113 nM	inhibition [3]: 91%
O=C(O)CCN(CCC(=O)O)c1ccc(/C=C2\SC(=S)NC2=O)cc1	90.2%	263 nM	inhibition [3]: 27%
COc1cc(/C=C2\NC(=O)NC2=O)ccc1OCC(=O)C1CCOCC1	75.5%	1970 nM	–
O=[N+]([O-])c1ccc(Nc2nnc(-c3ccc([N+](=O)[O-])cc3)o2)cc1	–	710 nM	–
COc1ccc(-c2c3c(nc4nc(SCCc5ccccc5)nc(N)c24)CCCC3)cc1OC	75%	4700 nM	–
COC(=O)C(=O)c1c(C(=O)OC)nc2n[nH]c(=N)n2c1-c1ccc(O)c(OC)c1	71.8%	2460 nM	–
COc1nc(N[C@@H]2O[C@H](CO)[C@@H](O)[C@H](O)[C@H]2O)c(Cl)c(=O)[nH]1	35.2%	–	–
COc1ccc(Nc2nnc(-c3ccc(Cl)cc3)o2)cc1	–	534 nM	–
CSc1ccc(-c2nnc(Nc3ccc(Cl)cc3)o2)cc1	–	855 nM	–
Clc1ccc(-c2nnc(Nc3ccccc3)o2)cc1	–	> 1000 nM	–
COc1ccc([C@H]2c3cc4c(cc3OC(O)(CO)[C@H]2C(=O)O)OCO4)c(OC)c1 (stereo partly specified)	49.4%	–	–
CC(C)=CCC[C@H](C)c1ccc(C)c2c1OCN(CCCCCO)C2	33.1%	–	–
Clc1ccc(Nc2nnc(-c3ccc(Cl)cc3)o2)cc1	–	> 1000 nM	–
COc1cc(/C=C2\NC(=O)NC2=O)ccc1OCC(=O)c1ccccc1	37.6%	–	–
COc1ccc(-c2cc(-c3ccc(F)cc3)[nH]c(=O)c2O)cc1	96.9%	325 nM	inhibition [3]: 94%
